Experimental data collected from several papers.
Protocols differ between the studies behind these lines.
Target: Phosphatidylinositol 4-kinase beta (PI4KB, Homo sapiens, UniProt Q9UBF8)

Structure (SMILES) | observed | technique | concentration | remaining binding
N[C@@H]1CCN(c2nccc(-c3cnn4ncccc34)n2)C1 | binding |  | 1 µM | 80%
CNC(=O)[C@@H]1CC[C@@H](n2c(-c3ccc4cnccc4c3)nc3ccc(C(=O)NCc4cccc(C(N)=O)c4)cc32)C1 | binding | competition with immobilised ligand | 1 µM | 96%
C[C@@H]1CCN(c2nccc(-c3cnn4ncccc34)n2)C1 | binding |  | 1 µM | 20%
COCCOc1nc(-c2ccc(Cl)nc2)nc2c1CN(C(=O)c1ncn3ccccc13)CC2 | cell-free assay | competition with immobilised ligand | 0.1 µM | 100%
COc1ncc2cc3ccccc3nc2c1C#N | cell-free assay | competition with immobilised ligand | 5 µM | 25%
c1cnn2ncc(-c3ccnc(N4CCC45COC5)n3)c2c1 | binding |  | 1 µM | 12%
CSc1cccnc1N1CCN(Cc2nc3ccccc3[nH]2)CC1 | cell-free assay | competition with immobilised ligand | 1 µM | 73%
COc1cnc(Nc2cccc(S(N)(=O)=O)c2)nc1N1CCN(c2ccccc2)CC1 | binding | competition with immobilised ligand | 1 µM | 53%
O=C(c1ccc(Nc2ncc(Cl)c(-c3cc4ccccc4s3)n2)cc1)N1CCC(N2CCCC2)CC1 | binding | competition with immobilised ligand | 1 µM | 76%
CCOC(=O)c1cc2cc(-c3cc(C(=O)NCc4ccc(C(=O)O)cc4)nn3C)ccc2[nH]1 | cell-free assay | competition with immobilised ligand | 0.1 µM | 79%
CN(CCCC(F)(F)F)c1nccc(-c2cnn3ncccc23)n1 | binding |  | 1 µM | 100%
FC(F)(F)Oc1cccc(-c2cnc3ccc(-c4ccncc4)nn23)c1 | binding | competition with immobilised ligand | 5 µM | 0.05%
Cc1cnn2ncc(-c3ccnc(N(C)C)n3)c2c1 | binding |  | 1 µM | 56%
Nc1ncc2c(n1)-c1c([nH]c3ccc(C#CC4CC4)cc13)CCCC2 | binding | competition with immobilised ligand | 1 µM | 100%
Cc1c(C(=O)O)cc(-c2ccc(C3CCNCC3)cc2)c2ccc(-c3ccc(C(F)(F)F)cc3)cc12 | cell-free assay | competition with immobilised ligand | 1 µM | 100%
O=C(c1ccc(Nc2ncc(Cl)c(-c3ccc(Cl)s3)n2)cc1)N1CCC(N2CCCC2)CC1 | binding | competition with immobilised ligand | 1 µM | 100%
c1ccc(N2CCN(Cc3nc4ccccc4[nH]3)CC2)nc1 | cell-free assay | competition with immobilised ligand | 1 µM | 100%
O=C(Nc1c[nH]nc1C(=O)NC1CCNCC1)c1cc(F)cc(F)c1 | binding | competition with immobilised ligand | 1 µM | 100%
CNC(=O)Nc1ccc2c(c1)[C@@]1(CC2)OC(=O)N(CC(=O)N(Cc2ccc(F)cc2)[C@@H](C)C(F)(F)F)C1=O | cell-free assay | competition with immobilised ligand | 1 µM | 71%
Cc1cnc(Nc2ccc(C(=O)N3CCC(N4CCCC4)CC3)cc2)nc1-c1cc2ccccc2s1 | binding | competition with immobilised ligand | 1 µM | 77%
CC(=O)C1=C(C)N(c2cccc(C(F)(F)F)c2)C(=O)N[C@@H]1c1ccc(C#N)nc1 | cell-free assay | competition with immobilised ligand | 1 µM | 100%
CN(C)c1nccc(-c2cnc3ncccn23)n1 | binding |  | 1 µM | 79%
